Measured values published in ChEMBL document CHEMBL1687745 (Antimicrob Agents Chemother, 2009).
In brackets after ≈: the same amount, converted by molar mass. Activity calls are given as the source filed them. The rule behind the calls is not given here.

Tests used:
[1] = system: Bacillus anthracis; assay: Antimicrobial activity against Bacillus anthracis Sterne vegetative cells by broth microdilution method; format: functional
[2] = system: Brevibacillus brevis; assay: Antimicrobial activity against Bacillus brevis clinical isolate by broth microdilution method; format: functional
How it was run: (§1)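 Broth microdilution. Log-phase cultures (5 × 10^5 CFU/ml) seeded in 96-well plates with compound from 0 to 20 µM or 1% DMSO control. Incubated at 37°C for 16 to 20 h. Growth read as absorbance at 600 nm.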

[3] = system: Bacillus licheniformis; assay: Antimicrobial activity against Bacillus licheniformis clinical isolate by broth microdilution method; format: functional
[4] = system: Priestia megaterium; assay: Antimicrobial activity against Bacillus megaterium clinical isolate by broth microdilution method; format: functional
[5] = system: Bacillus pumilus; assay: Antimicrobial activity against Bacillus pumilus clinical isolate by broth microdilution method; format: functional; how it was run: as §1
[6] = system: Bacillus anthracis; assay: Antimicrobial activity against Bacillus anthracis Vollum clinical isolate by broth microdilution method; format: functional
[7] = system: Bacillus subtilis; assay: Antimicrobial activity against Bacillus subtilis clinical isolate by broth microdilution method; format: functional
[8] = system: Staphylococcus aureus; assay: Antimicrobial activity against Staphylococcus aureus ATCC 25923 by broth microdilution method; format: functional; how it was run: as §1
[9] = system: Staphylococcus aureus; assay: Antimicrobial activity against Staphylococcus aureus by broth microdilution method; format: functional; how it was run: as §1
[10] = system: Enterococcus faecalis; assay: Antimicrobial activity against Enterococcus faecalis clinical isolate by broth microdilution method; format: functional; how it was run: as §1
[11] = system: Enterococcus faecalis; assay: Antimicrobial activity against Enterococcus faecalis 29212 clinical isolate by broth microdilution method; format: functional
[12] = system: Mycolicibacterium smegmatis; assay: Antimicrobial activity against Mycobacterium smegmatis 19420 by broth microdilution method; format: functional; how it was run: as §1
[13] = system: Mycolicibacterium smegmatis; assay: Antimicrobial activity against Mycobacterium smegmatis 35798 by broth microdilution method; format: functional; how it was run: as §1
[14] = system: Mycolicibacterium smegmatis; assay: Antimicrobial activity against Mycobacterium smegmatis 700009 by broth microdilution method; format: functional; how it was run: as §1
[15] = system: Staphylococcus aureus; assay: Antimicrobial activity against methicillin-resistant Staphylococcus aureus clinical isolate by broth microdilution method; format: functional
[16] = system: Staphylococcus aureus; assay: Antimicrobial activity against methicillin-resistant Staphylococcus aureus 1094 by broth microdilution method; format: functional
[17] = system: Enterococcus faecium; assay: Antimicrobial activity against vancomycin-resistant Enterococcus faecium B42762 by broth microdilution method; format: functional
[18] = system: Enterococcus faecalis; assay: Antimicrobial activity against vancomycin-resistant Enterococcus faecalis ATCC 51575 by broth microdilution method; format: functional
[19] = system: Escherichia coli; assay: Antimicrobial activity against Escherichia coli J53 clinical isolate by broth microdilution method; format: functional
[20] = system: Klebsiella pneumoniae; assay: Antimicrobial activity against Klebsiella pneumoniae 5657 by broth microdilution method; format: functional; how it was run: as §1
[21] = system: Pseudomonas aeruginosa; assay: Antimicrobial activity against Pseudomonas aeruginosa PAO1 by broth microdilution method; format: functional; how it was run: as §1
[22] = system: Yersinia pestis; assay: Antimicrobial activity against Yersinia pestis by broth microdilution method; format: functional
[23] = system: Burkholderia mallei; assay: Antimicrobial activity against Burkholderia mallei ATCC 23344 by broth microdilution method; format: functional
[24] = system: Burkholderia pseudomallei; assay: Antimicrobial activity against Burkholderia pseudomallei DD503 by broth microdilution method; format: functional
[25] = system: Burkholderia thailandensis; assay: Antimicrobial activity against Burkholderia thailandensis by broth microdilution method; format: functional
[26] = system: Burkholderia cepacia; assay: Antimicrobial activity against Burkholderia cepacia clinical isolate by broth microdilution method; format: functional; how it was run: as §1
[27] = Cytotoxicity against human HeLa cells after 3 days by MTS assay in presence of 10% fetal calf serum; format: cell-based
[28] = system: Bacillus anthracis; assay: Antimicrobial activity against Bacillus anthracis Ames by broth microdilution method in presence of 10% fetal calf serum; format: functional
[29] = system: Bacillus subtilis; assay: Inhibition of DNA synthesis in Bacillus subtilis BD54 at 5 X MIC by [3H]thymidine incorporation assay; format: functional, organism-based
How it was run: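 Precursors were [methyl-3H]thymidine (DNA), [5-3H]uridine (RNA), L-[4,5-3H]leucine (protein) and N-acetyl-D-[1-3H]glucosamine (cell wall). Samples taken over time, precipitated with equal volume of ice-cold 20% TCA, filtered on glass fibre, and counted. cpm plotted against time.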

[30] = system: Bacillus subtilis; assay: Effect on bacterial membrane permeability in Bacillus subtilis BD54 upto 10 times MIC using DiSC3 fluorescent dye staining based fluorimetric assay; format: functional, organism-based
How it was run: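 B. subtilis BD54 grown in LB to OD600 0.4–0.5, washed, and resuspended to OD600 0.1 in 5 mM HEPES pH 7.4 with 20 mM glucose. Loaded with 1 µM DiSC3(5) for 10 min at room temperature, then 100 mM KCl added. […] Fluorescence read at 5 min (ex 622, em 670 nm). DNP 200 µg/ml positive control; mean ± SD of 8 wells.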

[31] = system: Bacillus anthracis; assay: Antibacterial activity against Bacillus anthracis Ames spores infected in C57BL/6 mouse assessed as mouse survival rate at 10 mg/kg, ip for 5 days every 6 hrs administered 6 hrs post bacterial challenge measured up to 20 days post infection; format: functional; conditions: route intraperitoneal
[32] = system: Yersinia pestis; assay: Antibacterial activity against Yersinia pestis CO92 infected in C57BL/6 mouse assessed as protection against microbe-induced mortality at 10 mg/kg, ip for 5 days every 6 hrs administered 6 hrs post bacterial challenge measured after 15 days post infection; format: functional; conditions: route intraperitoneal
[33] = system: Staphylococcus aureus; assay: Antibacterial activity against Staphylococcus aureus Smith infected in Swiss Webster mouse assessed as assessed as protection against microbe-induced mortality at 10 mg/kg, iv administered as single dose 15 mins post bacterial challenge measured 48 hrs post infection; format: functional
How it was run: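 Swiss Webster mice (n = 10/group) were challenged i.p. with 8.3 × 10^8 CFU. After 15 min they received a single i.v. dose in 10% dimethyl acetamide–5% dextrose in water (pH 4.0), alongside vehicle and daptomycin (10 mg/kg) controls. Survival was followed for 48 h.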

[34] = system: Bacillus anthracis; assay: Protection against Bacillus anthracis Sterne spores induced cell death in mouse J774A1 cells assessed as live viable cells at 10 uM by Sytox green dye staining assay relative to untreated control; format: functional, J774.A1
[35] = system: Bacillus anthracis; assay: Protection against Bacillus anthracis Sterne spores induced cell death in mouse J774A1 cells assessed as dead cells at 10 uM by Sytox green dye staining assay relative to untreated control; format: functional, J774.A1
[36] = Cytotoxicity against mouse J774A1 cells assessed as live viable cells at 10 uM by Sytox green dye staining assay relative to untreated control; format: cell-based, J774.A1; conditions: read-out: Activity
How it was run: (§2)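 J774A.1 macrophages, not infected, treated with 1% DMSO control or compound at 10 µM. Sytox green (impermeant to live cells) added for 15 min at 37°C. Cells centrifuged, washed twice in complete medium containing antibiotics, and analysed by flow cytometry for percent live and dead cells.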

[37] = system: J774.A1; assay: Cytotoxicity against mouse J774A1 cells assessed as dead cells at 10 uM by Sytox green dye staining assay relative to untreated control; format: cell-based; conditions: j774.a1, 10 µM; how it was run: as §2
[38] = system: Bacillus anthracis; assay: Inhibition of spore germination in Bacillus anthracis Sterne spores at MIC after 4 hrs; format: functional, organism-based
[39] = system: Staphylococcus aureus; assay: Antibacterial activity against MBX 1090 resistant Staphylococcus aureus NCTC8325 isolates selected on 10 to 12 days of serial passage through MBX 1090; format: functional
How it was run: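 Eight independent S. aureus NCTC8325 cultures were grown with compound at 0.125× to 128× MIC. Each day, cells were passaged from the highest-concentration well still showing >50% of untreated growth, for up to 20 days. Colonies isolated from resistant cultures were confirmed by MIC assay.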

[40] = system: HeLa; assay: Effect on cell membrane integrity in human HeLa cells assessed as lactate dehydrogenase release at 32 times MIC against Staphylococcus aureus by CytoTox ONE homogenous membrane integrity assay; format: cell-based
How it was run: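 Confluent HeLa cells in DMEM treated for 1 h with a range of compound concentrations, 1% DMSO final. […] LDH activity in the supernatant measured by a membrane-integrity kit.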

[41] = system: Bacillus anthracis; assay: microbe, parasite or virus in culture; conditions: Ames
[42] = system: Bacillus anthracis; assay: microbe, parasite or virus in culture; conditions: Ames; remark: listed apart in the source

## c1cc2cc(-c3ccc(-c4cc5ccc(C6=NCCN6)cc5[nH]4)cc3)[nH]c2cc1C1=NCCN1
[1]
  MIC: 0.7 µg/mL (≈ 1.57 µM)
[2]
  MIC: 0.7 µg/mL (≈ 1.57 µM)
[3]
  MIC: 0.7 µg/mL (≈ 1.57 µM)
[4]
  MIC: 0.3 µg/mL (≈ 0.675 µM)
[5]
  MIC: < 0.1 µg/mL
[6]
  MIC: 0.3 µg/mL (≈ 0.675 µM)
[7]
  MIC: 0.2 µg/mL (≈ 0.45 µM)
[8]
  MIC: 0.1 µg/mL (≈ 0.225 µM)
[9]
  MIC: 0.3 µg/mL (≈ 0.675 µM)
[10]
  MIC: 0.2 µg/mL (≈ 0.45 µM)
[11]
  MIC: 0.2 µg/mL (≈ 0.45 µM)
[12]
  MIC: < 0.1 µg/mL
[13]
  MIC: < 0.1 µg/mL
[14]
  MIC: 0.1 µg/mL (≈ 0.225 µM)
[15]
  MIC: 0.3 µg/mL (≈ 0.675 µM)
[16]
  MIC: 0.2 µg/mL (≈ 0.45 µM)
[17]
  MIC: < 0.1 µg/mL
[18]
  MIC: 0.1 µg/mL (≈ 0.225 µM)
[19]
  MIC: 0.7 µg/mL (≈ 1.57 µM)
[20]
  MIC: 3.8 µg/mL (≈ 8.55 µM)
[21]
  MIC: 7.5 µg/mL (≈ 16.9 µM)
[22]
  MIC: 3.4 µg/mL (≈ 7.65 µM)
[23]
  MIC: 1.7 µg/mL (≈ 3.82 µM)
[24]
  MIC: 1.7 µg/mL (≈ 3.82 µM)
[25]
  MIC: 21 µg/mL (≈ 47.2 µM)
[26]
  MIC: > 20 µg/mL
[27]
  CC50 at 72 h: 3 µg/mL
[28]
  MIC: 1.1 µg/mL
[29]
  inhibition: Active
[30]
  Activity: Active
[31]
  survival at 10 mg/kg: 100%
[32]
  survival at 10 mg/kg: 90%
[33]
  survival at 10 mg/kg: 80%
[34]
  Activity: 77%
[35]
  Activity: 22%
[36]
  viability at 10 µM: 94%
[37]
  Activity: 5%
[38]
  inhibition: inactive
[39]
  MIC: Active
[40]
  Activity: Non-toxic
[41]
  MBC: 0.7 µg/mL (≈ 1.57 µM)
  MIC: 0.3 µg/mL (≈ 0.675 µM)
[42]
  MBC: 0.4 µg/mL (≈ 0.9 µM)
